# Tests used:
# Nrf2 = test: Neh2-luc SH-SY5Y cell-based reporter; conditions: for Nrf2 activity in Neh2-luciferase reporter assay (library screen): IRSF SMART library screen
# Outline: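 Luciferase reporter in SH-SY5Y cells carrying the Nrf2 Neh2 fusion (Neh2-luc). It is used to find agents that directly stabilize the Nrf2 transcription factor. Run as a screen of an approved and preclinical drug library, and as concentration-response testing of selected compounds. TBHQ was the reference Nrf2 activator.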
# HIF-1α = test: ODD-luc SH-SY5Y cell reporter; type: cell-based; conditions: SH-SY5Y cells
# Outline: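 HIF-1α ODD-luciferase reporter in SH-SY5Y cells, run as concentration-response testing. The PHD inhibitor FG-4592 served as the HIF-activating control.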
Structure (SMILES),"Nrf2 (Neh2-luc) fold activation (Nrf2; SH-SY5Y cells, fold increase in luminescence relative to vehicle control) [fold]",Nrf2 activity in Neh2-luciferase reporter assay (library screen) (Nrf2),HIF-1α (ODD-luc) fold activation (HIF-1α) [fold]
"CC1(C)CNc2ccccc21 [3,3-dimethylindoline (III)]",1.8,–,–
O=C(CCCCCCC(=O)Nc1ccccc1)NO [SAHA],–,Nrf2 hits,–
CC(/C=C/C(=O)NO)=C\[C@@H](C)C(=O)c1ccc(N(C)C)cc1 [TSA],–,Nrf2 hits,–
Nc1ccccc1NC(=O)c1ccc(CNC(=O)OCc2cccnc2)cc1 [entinostat],–,completely inactive,–
O=C(/C=C/C#Cc1cccc(NS(=O)(=O)c2ccccc2)c1)NO [oxamflatin],–,Nrf2 hits,–
CC(=O)Nc1ccc(C(=O)Nc2ccccc2N)cc1 [tacedinaline],–,inactive,–
CN1CCc2c(c3ccccc3n2Cc2ccc(C(=O)NO)cc2)C1 [tubastatin],–,Nrf2 hits,2.4
